≈ marks a conversion by molar mass, not a printed value.
Legend:
K. pneumoniae NCTC 13438 = assay: Broth micro-dilution MIC / dose-response growth inhibition; type: cell-based, Klebsiella pneumoniae; details: for MIC: Klebsiella pneumoniae, NCTC13438, read-out: K. pneumoniae NCTC 13438 MIC; for K. pneumoniae NCTC 13438 Interp.: S/R interpretation by EUCAST breakpoint, ECOFF or fold vs QC strain
A. baumannii NCTC 13424 = assay: as above; type: cell-based, Acinetobacter baumannii; details: for MIC: Acinetobacter baumannii, NCTC13424, read-out: A. baumannii NCTC 13424 MIC; for A. baumannii NCTC 13424 Interp.: S/R interpretation by EUCAST breakpoint, ECOFF or fold vs QC strain
K. pneumoniae Ecl8 = assay: as above; type: cell-based, Klebsiella pneumoniae; details: for MIC: Klebsiella pneumoniae, ECL8, read-out: K. pneumoniae Ecl8 MIC; for K. pneumoniae Ecl8 Interp.: S/R interpretation by EUCAST breakpoint, ECOFF or fold vs QC strain
[1] = tested on: primary screening strains (A. baumannii NCTC 13424, K. pneumoniae NCTC 13438, K. pneumoniae Ecl8); assay: HTS / susceptibility assay with the primary screening strains; type: cell-based; details: 50 mg L^−1, positive control
Method in brief: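 Broth microdilution (EUCAST method adapted to 384-well); inoculum 5 × 10^5 CFU mL−1 (OD600 0.0005); static at 37 °C in 5% CO2 for 24 h (K. pneumoniae) or 20 h (A. baumannii); compound at one concentration in duplicate, or two concentrations (1.4–68.0 μM, 0.5% DMSO) singly for one library; OD600 read; % growth inhibition normalised between apramycin 50 mg L−1 and DMSO wells; actives called at 3σ.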

Compound | MIC (K. pneumoniae NCTC 13438) [µg/mL] | K. pneumoniae NCTC 13438 Interp. (K. pneumoniae NCTC 13438) | MIC (A. baumannii NCTC 13424) [µg/mL] | A. baumannii NCTC 13424 Interp. (A. baumannii NCTC 13424) | MIC (K. pneumoniae Ecl8) [µg/mL] | K. pneumoniae Ecl8 Interp. (K. pneumoniae Ecl8) | growth inhibition of primary screening strains [1]
CO/N=C(\C(=O)N[C@@H]1C(=O)N2C(C(=O)[O-])=C(C[N+]3(C)CCCC3)CS[C@H]12)c1csc(N)n1 [Cefepime] | 128 (≈ 266 µM) | R | 32 (≈ 66.6 µM) | R | 0.12 (≈ 0.25 µM) | S | 
O=C(N[C@H](CO)[C@H](O)c1ccc([N+](=O)[O-])cc1)C(Cl)Cl [Chloramphenicol] | 32 (≈ 99 µM) | R | 64 (≈ 198 µM) |  | 4 (≈ 12.4 µM) | S | 
NCC[C@H](O)C(=O)N[C@@H]1C[C@H](N)[C@@H](O[C@H]2O[C@H](CN)[C@@H](O)[C@H](O)[C@H]2O)[C@H](O)[C@H]1O[C@H]1O[C@H](CO)[C@@H](O)[C@H](N)[C@H]1O [Amikacin] | 64 (≈ 109 µM) | R | > 512 | R | 2 (≈ 3.42 µM) | S | 
CN[C@@H]1[C@@H](O[C@H]2O[C@H](CO)[C@@H](N)[C@H](O)[C@H]2O)OC2C[C@@H](N)[C@@H](O[C@H]3[C@H](O)[C@@H](O)[C@H](N)C[C@@H]3N)OC2[C@@H]1O (some centres unmarked) [Apramycin] | 4 (≈ 7.41 µM) | S ^c | 8 (≈ 14.8 µM) | S ^c | 4 (≈ 7.41 µM) | S ^c | completely inhibited the growth
CC(C)(O/N=C(\C(=O)N[C@@H]1C(=O)N2C(C(=O)[O-])=C(C[n+]3ccccc3)CS[C@H]12)c1csc(N)n1)C(=O)O [Ceftazidime] | 512 (≈ 937 µM) | R | 64 (≈ 117 µM) | R | 0.5 (≈ 0.915 µM) | S | 
Colistin |  | S ^b |  | S ^b |  | S ^b | 
C[C@@H](O)[C@H]1C(=O)N2C(C(=O)O)=C(S[C@@H]3CN[C@H](C(=O)N(C)C)C3)[C@H](C)[C@H]12 [Meropenem] |  | R | 64 (≈ 167 µM) | R | 0.06 (≈ 0.156 µM) | S | 
CN(C)[C@@H]1C(O)=C(C(N)=O)C(=O)[C@@]2(O)C(O)=C3C(=O)c4c(O)cccc4[C@@](C)(O)[C@H]3C[C@@H]12 [Tetracycline] | 4 (≈ 9 µM) | S ^b | 256 (≈ 576 µM) | R ^b | 1 (≈ 2.25 µM) | S ^b | 
COc1cc(Cc2cnc(N)nc2N)cc(OC)c1OC [Trimethoprim] | > 512 | R | 128 (≈ 441 µM) | R | 4 (≈ 13.8 µM) | S | 
C[C@H]1[C@H](NC(=O)/C(=N\OC(C)(C)C(=O)O)c2csc(N)n2)C(=O)N1S(=O)(=O)O [Aztreonam] | > 512 | R | 32 (≈ 73.5 µM) |  | 0.25 (≈ 0.574 µM) | S | 
C[C@H]1COc2c(N3CCN(C)CC3)c(F)cc3c(=O)c(C(=O)O)cn1c23 [Levofloxacin] | 128 (≈ 354 µM) | R | 32 (≈ 88.6 µM) | R | 0.12 (≈ 0.332 µM) | S | 
Polymyxin B |  | S ^c |  | S ^c |  | S ^c | 
NC[C@H]1O[C@H](O[C@H]2[C@H](O)[C@@H](O[C@H]3O[C@H](CO)[C@@H](O)[C@H](N)[C@H]3O)[C@H](N)C[C@@H]2N)[C@H](N)C[C@@H]1O [Tobramycin] | 32 (≈ 68.4 µM) | R | > 512 | R | 1 (≈ 2.14 µM) | S | 
Cc1cc(NS(=O)(=O)c2ccc(N)cc2)no1 [Sulfamethoxazole] | > 512 | R ^c | > 512 | R ^c | 64 (≈ 253 µM) | R ^c | 
C[C@@H]1O[C@@H]1P(=O)(O)O [Fosfomycin] | 16 (≈ 116 µM) | S | 64 (≈ 464 µM) |  | 64 (≈ 464 µM) | R | 
CO/N=C(\C(=O)N[C@@H]1C(=O)N2C(C(=O)O)=C(COC(C)=O)CS[C@H]12)c1csc(N)n1 [Cefotaxime] | 256 (≈ 562 µM) | R | 512 (≈ 1120 µM) | R | 0.06 (≈ 0.132 µM) | S | 
C[C@@H](O)[C@H]1C(=O)N2C(C(=O)O)=C(SCCN=CN)C[C@H]12 [Imipenem] | 128 (≈ 428 µM) | R | 128 (≈ 428 µM) | R | 0.25 (≈ 0.835 µM) | S | 
O=C(O)c1cn(C2CC2)c2cc(N3CCNCC3)c(F)cc2c1=O [Ciprofloxacin] | > 512 |  |  | R |  |  | 
CN(C)c1ccc(O)c2c1C[C@H]1C[C@H]3[C@H](N(C)C)C(O)=C(C(N)=O)C(=O)[C@@]3(O)C(O)=C1C2=O [Minocycline] | 4 (≈ 8.74 µM) | S ^b | 4 (≈ 8.74 µM) | S ^b | 2 (≈ 4.37 µM) | S ^b | 
CNC(C)C1CCC(N)C(OC2C(N)CC(N)C(OC3OCC(C)(O)C(NC)C3O)C2O)O1 (centres unmarked) [Gentamicin] | 4 (≈ 8.38 µM) | R | > 512 | R | 1 (≈ 2.09 µM) | S | 
